From PubChem
Most compounds without a hit are left out; they make up all but 4% or so of the library.
PHOSPHO1 block – blocks human PHOSPHO1 phosphatase activity. recombinant PHOSPHO1, absorbance phosphatase assay. Q8TCT1. inhibition, % at 13.3 µM. 290,000 tested, 1.1% active; in the data active = inhibition above about 60%
Target sequence (Q8TCT1 whole entry, looked up): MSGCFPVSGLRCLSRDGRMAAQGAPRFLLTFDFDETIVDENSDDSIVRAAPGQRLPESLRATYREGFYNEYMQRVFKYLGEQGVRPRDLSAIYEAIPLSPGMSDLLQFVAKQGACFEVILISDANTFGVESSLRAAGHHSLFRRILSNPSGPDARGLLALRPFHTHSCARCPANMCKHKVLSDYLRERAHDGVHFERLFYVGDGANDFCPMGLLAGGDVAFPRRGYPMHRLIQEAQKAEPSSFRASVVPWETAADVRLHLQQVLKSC
KCNK9 inh – inhibitors of human KCNK9 two-pore domain potassium channel; Q9NPC2; HEK293 KCNK9, FluxOR thallium flux fluorescence; hits give low values; B-score at 10 µM; 310,000 tested, 1.2% active; AID 488922;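 active = ratio B-score over 3 SD below the library mean, with starting fluorescence within 5 SD of its mean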;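 also: negative B-score means less thallium flux so channel inhibition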
KCNQ1 pot – potentiates or activates the human KCNQ1 potassium channel | CHO-K1 KCNQ1, thallium flux FluxOR fluorescence; hits give high values | B-score at 10 µM | 310,000 tested, 0.35% active;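 active = fluorescence ratio B-score, a plate-corrected score, at least three library SD, with initial intensity B-score within 5 SD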
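System: Stable KCNQ1 CHO-K1 line | Incubation: 90 min dye loading and 20 min compound exposure, both at room temperature | Measure: Ratio B score | Medium: Assay buffer for compound exposure, DMSO matched across wells | Compound dosing: Single-concentration screen | Probe or stimulus: K+/Tl+ depolarizing stimulus | Measured by: Kinetic FluxOR fluorescence, 10 s baseline plus 110 s post-stimulus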
KCNQ1 inh – blocks the human KCNQ1 potassium channel | P51787 | CHO-K1 KCNQ1, FluxOR thallium flux fluorescence; hits give high values | B-score at 10 µM | 310,000 tested, 1.3% active | AID 2642;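 active = compounds whose thallium flux B-score, printed positive for inhibition, exceeds three library SD while starting fluorescence stays within three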;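 also: channel opened by potassium depolarization with thallium stimulus after 20 min compound exposure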
hERG protect – shields human hERG channel from block by proarrhythmic agents | Q12809 | CHO-hERG, FluxOR thallium flux, dofetilide IC70 present | activation (rescue from dofetilide block), less the hit threshold, % at 10 µM | 310,000 tested, 0.51% active | AID 1511;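 active = activation above the mean of controls blocked by dofetilide plus 5 SD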;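 also: thallium influx through hERG after potassium depolarization seen as dye fluorescence rise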
KCNK3 block – human KCNK3 channel inhibition, primary screen. O14649. CHO-KCNK3 thallium flux, FluxOR fluorescence; hits give low values. B-score at 10 µM. 340,000 tested, 0.84% active. AID 602410;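 active = B-score under library mean minus 4 SD, starting fluorescence ratio at most library mean plus 5 SD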;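 also: more negative B-score means stronger inhibition of thallium flux through KCNK3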
Target sequence (O14649 whole entry, looked up): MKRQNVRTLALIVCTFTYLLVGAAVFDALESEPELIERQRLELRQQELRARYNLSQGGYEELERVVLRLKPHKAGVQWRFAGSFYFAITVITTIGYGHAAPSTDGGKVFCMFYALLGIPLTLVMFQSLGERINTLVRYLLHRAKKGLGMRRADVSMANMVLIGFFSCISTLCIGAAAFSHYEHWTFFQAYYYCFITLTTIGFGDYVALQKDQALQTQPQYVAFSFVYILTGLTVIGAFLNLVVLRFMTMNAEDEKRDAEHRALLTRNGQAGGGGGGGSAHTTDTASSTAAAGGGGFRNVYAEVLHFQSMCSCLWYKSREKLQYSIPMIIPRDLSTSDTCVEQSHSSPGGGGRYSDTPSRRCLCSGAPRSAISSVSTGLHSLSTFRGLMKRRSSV
KCNK3 inh conf – human KCNK3 channel inhibition, confirmation assay | AID 651638 | ratio percent of control, % at 10 µM | CHO-KCNK3 thallium flux, FluxOR fluorescence; 0% buffer, 100% carvedilol maximal block | shares compounds with KCNK3 block | 2,400 tested, 99% active;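 active = ratio percent of control, averaged over triplicates, above buffer control mean plus 5 SD, cut at about 64% in these data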;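 also: ratio is the fluorescence rise from min to max over baseline after thallium stimulus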
KCNK3 noninduced – counter-screen for KCNK3 inhibitors: effect in non-induced cells; shares compounds with KCNK3 block; thallium flux ratio (lower = more inhibition) at 10 µM; 2,400 tested, 40% active; non-induced KCNK3 parental cells, FluxOR thallium flux; hits give low values;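 active = thallium flux ratio, averaged over three wells, more than 5 SD below the buffer control mean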;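 also: host cells are CHO cells without KCNK3 induction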
Numbers stand for hits; i = inactive; nt = no result shown.

SMILES	PHOSPHO1 block	KCNK9 inh	KCNQ1 pot	KCNQ1 inh	hERG protect	KCNK3 block	KCNK3 inh conf	KCNK3 noninduced
CCOC(=O)c1cc(C#N)c(SCC(=O)c2cc(C#N)c(SC)nc2C)nc1C	73	i	i	i	i	-11	107	0.14
COc1cc(Nc2nc3ccccc3nc2NS(=O)(=O)c2ccc([N+](=O)[O-])cc2)cc(OC)c1OC	i	i	i	10	i	-12	129	0.12
O=S(Cc1ccc(Br)cc1)Cc1nnc(SCc2ccc(Cl)cc2)n1-c1ccccc1 (configuration not stated)	i	i	i	i	i	-10	98	i
C=CCn1c(SCC(=O)N2CCN(C(=O)c3ccco3)CC2)nc2sc(CC)cc2c1=O	i	i	i	i	i	-11	120	0.15
CCOc1ccc(C2c3c(oc4ccccc4c3=O)C(=O)N2c2ccc(C)cn2)cc1OC (configuration not stated)	i	i	i	i	i	-11	99	i
COc1cc(CCN2C(=O)c3cccc4cccc(c34)C2=O)c(S(=O)(=O)N2CCC(C)CC2)cc1OC	i	i	i	i	i	i	nt	nt
CCN(CC)C(=O)Oc1nnc(SC(C)C)n1-c1ccc(Cl)cc1	i	i	i	i	i	-9.6	86	i
CCOC(=O)c1csc(-c2ccc([N+](=O)[O-])cc2)n1	i	i	i	i	i	i	nt	nt
CC(=O)N1c2ccc(S(=O)(=O)N3CCCCC3)cc2CC1C(=O)Nc1cccc(C)c1 (configuration not stated)	i	i	i	i	i	-11	95	i
Cc1cccn2c(=O)c3cc(C(=O)NC4CCCC4)c(=N)n(CC4CCCO4)c3nc12 (configuration not stated)	i	i	i	i	i	i	nt	nt
COc1ccc(F)cc1C(=O)C1CCCN(Cc2cccn2-c2ccccn2)C1 (configuration not stated)	i	i	i	i	i	-10	94	i
CC(=O)c1c(C)oc2ccc(N(C(=O)c3ccncc3)S(=O)(=O)c3ccccc3)cc12	i	i	i	i	i	i	nt	nt
O=C(CCSc1nc(-c2ccco2)cc(C(F)(F)F)n1)N1CCCc2ccccc21	i	i	i	i	i	-9.9	100	i
CCCNC(=O)c1c(N)n(-c2cc(OC)cc(OC)c2)c2nc3ccccc3nc12	i	i	i	i	i	-9.2	125	i
COc1ccc2[nH]c3c(N4CCC(O)(c5cccc(C(F)(F)F)c5)CC4)ncnc3c2c1	i	i	i	i	i	-12	122	0.15
CCOCCn1ccc2c(OCC(=O)Nc3ccccc3OC)cccc2c1=O	nt	i	i	i	i	-11	93	i
CCN(CC)S(=O)(=O)c1cc(NC(=S)NC(=O)C2CCCC2)ccc1C	nt	nt	nt	nt	nt	-15.6	101.0	i
CCOC(=O)c1c(O)c2cccc3c2n(c1=O)CC3	i	i	i	i	i	-9.1	100	i
Nc1ccc(C(=O)Nc2ccc(NC(=O)c3ccco3)c(O)c2)cc1	i	i	i	i	i	i	nt	nt
COc1cccc(CN2CCN(Cc3cc(OC)c(OC)c(OC)c3)CC2)c1OC	i	i	i	i	i	i	nt	nt
N#Cc1c(N)nc(SCC(=O)OCc2ccccc2)c(C#N)c1-c1ccco1	i	i	i	i	i	-11.4	87.3	i
Cc1cccc(C)c1NC(=O)CN(C)CC(=O)Nc1ccc(F)c(Cl)c1	i	i	i	i	i	-12	82	i
CCCCNC(=O)COC(=O)c1cc(C)nc2ccccc12	i	i	i	i	i	i	nt	nt
CCOC(=O)C1=NN(c2ccc([N+](=O)[O-])cc2)CC1C(=O)OC (configuration not stated)	i	i	i	i	i	i	nt	nt
CC(C)CNC(=O)c1cc2nc3c(c(C(F)(F)F)n2n1)CCc1ccccc1-3	i	i	i	i	i	-17	56	i
SMILES	PHOSPHO1 block	KCNK9 inh	KCNQ1 pot	KCNQ1 inh	hERG protect	KCNK3 block	KCNK3 inh conf	KCNK3 noninduced
COc1ccc(Cl)cc1NC(=O)CN(C)C(=O)c1cc2c(s1)CCC(C)C2 (configuration not stated)	nt	i	i	i	i	-8.8	107	i
O=C(Nc1ccccc1N1CCOCC1)c1cc(-c2ccco2)nc2ccccc12	i	i	i	i	i	i	nt	nt
Cc1cccc(C)c1OCc1cc(C(=O)N2CCN(c3ccccn3)CC2)no1	i	i	i	i	i	i	nt	nt
COC(=O)COc1ccc(S(=O)(=O)Nc2ccc3c(c2)OCO3)cc1Cl	i	i	i	i	i	-9.7	98	i
Cc1ccc(NS(=O)(=O)c2ccc(-c3cnc(C4CC4)o3)cc2)c(C)c1	i	i	i	i	i	-10	132	0.14
COc1cccc(O)c1CN1CCC(C(=O)Nc2ccc(-c3cccc(C)c3)cc2)CC1	i	i	i	6	i	-11	125	i
Cc1cnccc1CN(C)Cc1cn(C)nc1-c1ccc(Oc2ccccc2)cc1	i	i	i	i	i	-10	118	0.15
Cc1ccc2oc(-c3cccc(NC(=O)c4ccc(Br)o4)c3)nc2c1	i	i	i	i	i	-11	105	i
C=CCOC(=O)C1=C(C)NC(SCC(N)=O)=C(C#N)C1c1ccc(C)cc1 (configuration not stated)	i	i	i	i	i	i	nt	nt
CCN(Cc1ccc(OC)c(F)c1)C(=O)c1oc2ccccc2c1COC	i	i	i	i	i	-14	94	i
O=C(c1c[nH]c(C(=O)C(Cl)(Cl)Cl)c1)c1ccc(F)cc1Cl	i	i	8	i	i	-11	88	i
CCCN1CCC(=O)N(CCSc2ccccc2)CC1	i	i	i	i	i	i	nt	nt
CCOP(=O)(OCC)c1nc(-c2cccc3ccccc23)oc1NCc1ccc(OC)cc1	i	i	i	i	i	-11	107	0.16
O=C(Nc1ccc(OCC(F)(F)C(F)F)c(C(F)(F)F)c1)c1ccccc1	nt	i	i	i	i	i	nt	nt
COc1cccc(S(=O)(=O)NCc2ccc(C(=O)N3CCN(c4ccccc4)CC3)cc2)c1	i	i	i	i	i	i	nt	nt
CCOC(=O)C1=C(CC)Nc2ccccc2N=C1NC(=O)CCNC(C)=O	i	i	i	i	i	i	nt	nt
CCCCN(Cc1nc2ccccc2c(=O)[nH]1)C(=O)c1nn(C)c(=O)c2ccccc12	nt	nt	nt	nt	nt	i	nt	nt
Cn1cccc1C(=O)OCC(=O)N1CC(=O)Nc2ccccc21	i	i	i	i	i	i	nt	nt
COc1ccccc1C(=O)Nc1ccccc1N1CCCCC1	i	i	i	i	i	i	nt	nt
Cc1ccc(N(C)S(=O)(=O)c2cc(-c3cnc(C4CC4)o3)ccc2C)cc1	i	i	i	i	i	-11	145	i
